Source: ChEMBL document CHEMBL3817726, “Chemically Diverse Group I p21-Activated Kinase (PAK) Inhibitors Impart Acute Cardiovascular Toxicity with a Narrow Therapeutic Window” (J Med Chem, 2016)
pKi: −log10 of the molar value. ≈ marks a conversion by molar mass, not a printed value.

Assays:
Plasma = test: Unbound drug concentration in mouse plasma at 25 mg/kg, po at 0.25 hrs; conditions: in vivo
[1] = target: Serine/threonine-protein kinase PAK 1/PAK 2 (Homo sapiens, UniProt Q13177+Q13153); test: Inhibition of PAK1/2 in human EBC1 cells assessed as phosphorylation of MEK1 at serine 298 after 2 hrs by HTRF assay; type: cell-based
Mus musculus [2] = test: Toxicity in mouse assessed as mortality at 12.5 mg/kg, po after 0.25 hrs; type: organism-based; conditions: in vivo
[3] = Kinetic solubility of the compound at pH 7.4; type: physicochemical; conditions: buffer, read-out: Kinetic_solubility
[4] = target: Serine/threonine-protein kinase PAK 1 (Homo sapiens, UniProt Q13153); test: Inhibition of human recombinant N-terminal 6-His-tagged PAK1 kinase domain (249 to 545 residues) expressed in Escherichia coli BL21(DE3) assessed as phosphorylation of coumarin labeled FRET peptide substrate at Ser/Thr19 preincubated for 10 mins followed by ATP addition measured after 60 mins by Z'-LYTE assay
[5] = Plasma concentration in mouse at 25 mg/kg, po at 15 mins; type: ADME, organism-based
Homo sapiens = species on record: Homo sapiens; test: Selectivity for human recombinant N-terminal 6-His-tagged PAK1 kinase domain (249 to 545 residues) over LCK (unknown origin)
[6] = Plasma concentration in mouse at 12.5 mg/kg, po at 0.5 hrs; type: ADME, organism-based
Mus musculus [7] = test: Toxicity in mouse assessed as mortality at 25 mg/kg, po after 2 hrs; type: organism-based; conditions: in vivo
Method in brief: (§1)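 Mouse tolerability study at multiple oral doses, with lethality and clinical signs monitored after dosing. Plasma drug concentrations were measured, and the minimum unbound concentration linked to adverse effects was compared with the cellular pMEK S298 IC₅₀.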

[8] = Fraction unbound in mouse plasma at 12.5 to 25 mg/kg, po; type: ADME, organism-based
[9] = Plasma concentration in mouse at 25 mg/kg, po at 0.25 hrs
Mus musculus [10] = test: Toxicity in mouse assessed as mortality at 12.5 mg/kg, po after 0.5 hrs; type: organism-based; conditions: in vivo
Method in brief: as §1

[11] = Cmax associated with acute adverse effect in mouse at 12.5 to 25 mg/kg, po; type: ADME, organism-based; conditions: in vivo
Method in brief: (§2)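 Mouse tolerability studies tested multiple doses, given orally or intraperitoneally. Plasma drug concentrations were measured, including at a 15 min time point. The minimum concentration associated with adverse clinical signs or death was taken as the adverse Cmax and was converted to an unbound value.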

[12] = Apparent permeability across apical to basolateral side in MDCK cells at 10 uM after 60 mins; type: ADME, cell-based, Canis lupus familiaris; conditions: dog
[13] = Lipophilicity, log D of the compound at pH 7.4; type: physicochemical; conditions: buffer
[14] = target: Serine/threonine-protein kinase PAK 2 (Homo sapiens, UniProt Q13177); test: Inhibition of human recombinant PAK2 assessed as phosphorylation of coumarin labeled FRET peptide substrate at Ser/Thr19 preincubated for 10 mins followed by ATP addition measured after 60 mins by Z'-LYTE assay
[15] = Efflux ratio of permeability across basolateral to apical side over apical to basolateral side in MDCK cells at 10 uM after 60 mins; type: ADME, cell-based, Canis lupus familiaris; conditions: dog
Mus musculus [16] = test: fCmax associated with acute adverse effect in mouse at 12.5 to 25 mg/kg, po; type: ADME, organism-based; conditions: in vivo
Method in brief: (§3)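 Mouse tolerability studies at multiple doses, oral or intraperitoneal. Minimum unbound plasma concentration associated with adverse effects (total Cmax converted to unbound) compared with IC50 for inhibition of MEK1 S298 phosphorylation in cells.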

[17] = Ratio of fCmax associated with acute adverse effect in mouse at 12.5 to 25 mg/kg, po to IC50 for PAK1/2-mediated phosphorylation of MEK1 at serine 298 in human EBC1 cells
Method in brief: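 Mice were dosed at multiple levels, orally or intraperitoneally, and monitored for acute adverse signs. The minimum unbound plasma Cmax associated with adverse effects was converted from total drug concentration and compared with the cellular IC50 for phospho-MEK1 S298 inhibition.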

[18] = Cmax associated with acute adverse effect in mouse at 25 to 150 mg/kg, ip; type: ADME, organism-based; conditions: in vivo
Mus musculus [19] = test: fCmax associated with acute adverse effect in mouse at 25 to 150 mg/kg, ip; type: ADME, organism-based; conditions: in vivo
[20] = Fraction unbound in mouse plasma at 25 to 150 mg/kg, ip; type: ADME, organism-based
[21] = Ratio of fCmax associated with acute adverse effect in mouse at 25 to 150 mg/kg, ip to IC50 for PAK1/2-mediated phosphorylation of MEK1 at serine 298 in human EBC1 cells
[22] = Fraction unbound in mouse plasma at 50 to 100 mg/kg, ip; type: ADME, organism-based
[23] = Ratio of fCmax associated with acute adverse effect in mouse at 50 to 100 mg/kg, ip to IC50 for PAK1/2-mediated phosphorylation of MEK1 at serine 298 in human EBC1 cells
Method in brief: as §3

Mus musculus [24] = test: fCmax associated with acute adverse effect in mouse at 50 to 100 mg/kg, ip; type: ADME, organism-based; conditions: in vivo
Method in brief: as §3

[25] = Cmax associated with acute adverse effect in mouse at 50 to 100 mg/kg, ip; type: ADME, organism-based; conditions: in vivo
Method in brief: as §2

[26] = Ratio of fCmax associated with acute adverse effect in mouse at 100 mg/kg, ip to IC50 for PAK1/2-mediated phosphorylation of MEK1 at serine 298 in human EBC1 cells
Mus musculus [27] = test: Toxicity in mouse at 100 mg/kg, ip; type: organism-based; conditions: in vivo
[28] = Cmax associated with acute adverse effect in mouse at 100 mg/kg, ip; type: ADME, organism-based; set-up: dose 100 mg/kg, route intraperitoneal; conditions: in vivo
Method in brief: as §2

[29] = Fraction unbound in mouse plasma at 100 mg/kg, ip; type: ADME, organism-based
Mus musculus [30] = test: fCmax associated with acute adverse effect in mouse at 100 mg/kg, ip; type: ADME, organism-based; conditions: in vivo
Method in brief: as §3

Rattus norvegicus [31] = species on record: Rattus norvegicus; test: Toxicity in rat assessed as slow blood flow; type: organism-based; conditions: in vivo
Rattus norvegicus [32] = species on record: Rattus norvegicus; test: Toxicity in rat assessed as hunched posture; type: organism-based; conditions: in vivo
Mus musculus [33] = test: fCmax associated with acute adverse effect in mouse at 60 to 80 mg/kg, po; type: ADME, organism-based; conditions: in vivo
Method in brief: as §3

Rattus norvegicus [34] = species on record: Rattus norvegicus; test: Toxicity in rat assessed as hypoactivity; type: organism-based; conditions: in vivo
Rattus norvegicus [35] = species on record: Rattus norvegicus; test: Toxicity in rat assessed as darkened blood; type: organism-based; conditions: in vivo
Mus musculus [36] = test: Toxicity in mouse assessed as slow blood flow at 60 to 80 mg/kg, po; type: organism-based; conditions: in vivo
Mus musculus [37] = test: Toxicity in mouse assessed as darkened blood at 60 to 80 mg/kg, po; type: organism-based; conditions: in vivo
[38] = Fraction unbound in mouse plasma at 60 to 80 mg/kg, po; type: ADME, organism-based
Mus musculus [39] = test: Toxicity in mouse assessed as hunched posture at 60 to 80 mg/kg, po; type: organism-based; conditions: in vivo
[40] = Cmax associated with acute adverse effect in rat; type: ADME, organism-based; conditions: in vivo
[41] = Cmax associated with acute adverse effect in mouse at 60 to 80 mg/kg, po; type: ADME, organism-based; conditions: in vivo
Method in brief: as §2

Mus musculus [42] = test: Toxicity in mouse assessed as hypoactivity at 60 to 80 mg/kg, po; type: organism-based; conditions: in vivo
Rattus norvegicus [43] = species on record: Rattus norvegicus; test: fCmax associated with acute adverse effect in rat; type: ADME, organism-based; conditions: in vivo

Serine/threonine-protein kinase PAK 2, sequence (Q13177 whole entry): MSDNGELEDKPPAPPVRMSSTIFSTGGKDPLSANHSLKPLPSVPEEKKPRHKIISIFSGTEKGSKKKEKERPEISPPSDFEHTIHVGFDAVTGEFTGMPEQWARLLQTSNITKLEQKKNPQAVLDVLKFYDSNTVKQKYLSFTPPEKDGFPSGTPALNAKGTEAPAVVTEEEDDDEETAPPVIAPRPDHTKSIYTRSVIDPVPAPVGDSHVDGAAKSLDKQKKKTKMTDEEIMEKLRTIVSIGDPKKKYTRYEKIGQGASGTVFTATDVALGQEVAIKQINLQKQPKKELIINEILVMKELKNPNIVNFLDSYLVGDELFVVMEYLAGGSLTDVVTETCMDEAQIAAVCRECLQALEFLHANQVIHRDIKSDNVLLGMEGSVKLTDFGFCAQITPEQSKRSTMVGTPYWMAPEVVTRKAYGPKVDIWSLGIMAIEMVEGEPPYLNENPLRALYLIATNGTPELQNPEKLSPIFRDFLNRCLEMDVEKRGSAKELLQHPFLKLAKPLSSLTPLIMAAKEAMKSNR
Serine/threonine-protein kinase PAK 1, sequence (Q13153 whole entry, the tested form may be a part): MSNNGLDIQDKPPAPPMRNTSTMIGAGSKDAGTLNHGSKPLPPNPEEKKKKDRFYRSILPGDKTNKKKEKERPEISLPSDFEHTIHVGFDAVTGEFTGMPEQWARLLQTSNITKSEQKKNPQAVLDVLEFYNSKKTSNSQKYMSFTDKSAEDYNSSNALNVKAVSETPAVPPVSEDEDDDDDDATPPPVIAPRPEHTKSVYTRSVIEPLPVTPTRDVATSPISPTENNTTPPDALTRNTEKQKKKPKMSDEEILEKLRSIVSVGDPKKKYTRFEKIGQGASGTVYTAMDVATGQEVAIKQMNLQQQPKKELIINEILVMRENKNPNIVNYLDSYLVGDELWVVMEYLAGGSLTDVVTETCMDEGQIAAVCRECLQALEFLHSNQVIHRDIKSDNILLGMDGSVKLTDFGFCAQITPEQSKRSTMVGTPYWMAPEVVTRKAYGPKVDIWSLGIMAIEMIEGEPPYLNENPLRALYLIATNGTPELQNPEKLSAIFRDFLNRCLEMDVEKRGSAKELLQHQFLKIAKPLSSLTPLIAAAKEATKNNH

Structure (SMILES): CNc1ncc2cc(-c3ccc(-n4cccc(C)c4=O)cc3Cl)c(=O)n(CCC3(F)CN(C)C3)c2n1
- Cp(f) (Plasma): 0.088 µM
- IC50 [1]: 33 nM
- Activity (Mus musculus [2]): Toxic
- solubility kinetic [3]: 117 µM (≈ 59.6 µg/mL)
- pKi [4]: 9.02
- concentration at 0.25 h [5]: 2.8 µM
- Selectivity ratio (Homo sapiens): 57
- concentration at 0.5 h [6]: 1.89 µM
- Activity (Mus musculus [7]): Toxic
- fraction unbound [8]: 0.032
- concentration at 0.25 h [9]: 2.24 µM
- Activity (Mus musculus [10]): Toxic
- Cmax [11]: 2.8 µM
- Papp A→B at 1 h, 10 µM [12]: 6.9 ×10⁻⁶ cm/s
- logD [13]: 1.8
- pKi [14]: 8.70
- efflux ratio at 1 h, 10 µM [15]: 2
- fCmax (Mus musculus [16]): 0.088 µM
- Ratio [17]: 1

Structure (SMILES): CCn1c(=O)c(-c2ccc(-n3cccc(C)c3=O)cc2Cl)cc2cnc(NC3COC3)nc21
- Cmax [18]: 41 µM
- IC50 [1]: 150 nM
- solubility kinetic [3]: 2.6 µM (≈ 1.21 µg/mL)
- pKi [4]: 8.20
- fCmax (Mus musculus [19]): 0.24 µM
- Selectivity ratio (Homo sapiens): 123
- fraction unbound [20]: 0.006
- Papp A→B at 1 h, 10 µM [12]: 37 ×10⁻⁶ cm/s
- logD [13]: 2.5
- pKi [14]: 7.68
- efflux ratio at 1 h, 10 µM [15]: 0.4
- Ratio [21]: 1

Structure (SMILES): Cc1nccn(-c2ccc(-c3cc4cnc(NC5COC5)nc4n(CC4CCNCC4(F)F)c3=O)c(Cl)c2)c1=O (single isomer, unassigned)
- IC50 [1]: 280 nM
- fraction unbound [22]: 0.076
- pKi [4]: 8.28
- Ratio [23]: 1
- fCmax (Mus musculus [24]): 0.89 µM
- Cmax [25]: 12 µM
- pKi [14]: 8.34

Structure (SMILES): CCc1cccn(-c2ccc(-c3cc4cnc(NC)nc4n(C[C@H]4CNCCO4)c3=O)c(Cl)c2)c1=O
- Ratio [26]: 1
- Activity (Mus musculus [27]): Toxic
- IC50 [1]: 240 nM
- pKi [4]: 7.96
- Cmax [28]: 28 µM
- fraction unbound [29]: 0.027
- fCmax (Mus musculus [30]): 0.76 µM
- pKi [14]: 8.02

Structure (SMILES): CCn1c(=O)c(-c2ccc(-c3cncc(C)n3)cc2Cl)cc2cnc(NCCC3CCN(C)CC3)nc21
- Activity (Rattus norvegicus [31]): Toxic
- Activity (Rattus norvegicus [32]): Toxic
- fCmax (Mus musculus [33]): 0.27 µM
- Activity (Rattus norvegicus [34]): Toxic
- Activity (Rattus norvegicus [35]): Toxic
- Activity (Mus musculus [36]): Toxic
- Activity (Mus musculus [37]): Toxic
- fraction unbound [38]: 0.017
- Activity (Mus musculus [39]): Toxic
- Cmax [40]: 4 µM
- Cmax [41]: 16 µM
- Activity (Mus musculus [42]): Toxic
- fCmax (Rattus norvegicus [43]): 0.076 µM
